Reference: ChEMBL document CHEMBL4765449, “Synthesis, biological evaluation and toxicity of novel tetrandrine analogues” (Eur J Med Chem, 2020)
Calls of active or inactive are those of the source. No cut-off for these calls is given here.

What was measured:
HepG2 [1] = assay: Cytotoxicity against human HepG2 cells overexpressing EGFP-CYP3A4 assessed as reduction in cell viability at 15 uM measured after 24 hrs by propidium iodide staining based flow cytometry; assay type: functional
How it was run: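 HepG2 stably transfected (G418 0.5 mg/mL, four weeks; plasmid confirmed by PCR) with pcDNA3-CYP3A4-EGFP or empty vector, 0.1 × 10^6 per well, adhered overnight; 15 μM compound 24 h. Propidium iodide staining and flow cytometry; specific cell death relative to control. Three independent experiments.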

HepG2 [2] = assay: Induction of apoptosis in human HepG2 cells assessed as increase in PARP cleavage at 5 uM measured after 24 hrs by Western blot analysis; assay type: functional, cell-based
How it was run: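 HepG2, 0.5 × 10^6 per well, adhered overnight, then DMSO or 5 μM compound; RIPA lysates immunoblotted by SDS-PAGE/PVDF with chemiluminescent detection.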

CEM [3] = assay: Effect on AKT phosphorylation at Ser473 residue in vincristine-resistant human CEM cells at 5 uM measured after 24 hrs by Western blot analysis; assay type: cell-based
How it was run: (§1)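 VCR-R CEM cells, 2 × 10^6 per well, seeded 4 h before 5 μM compound or DMSO for 24 h; RIPA lysis, SDS-PAGE, PVDF blotting, chemiluminescence. Probed for p-Akt (Ser473), total Akt, PARP, Bcl-xL, Mcl-1; stain-free total protein as loading control.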

CCRF-CEM [4] = assay: Effect on P-gp expression in vincristine-resistant human CEM cells at 1 uM measured after 1.5 hrs by immunostaining based flow cytometry; assay type: functional, cell-based
How it was run: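 VCR-R CEM, 2 × 10^4 cells, 1 μM compound 1.5 h at 37 °C; washed in ice-cold 1% BSA/PBS, stained 30 min at 4 °C in dark with FITC anti-human P-gp, isotype control for background; flow cytometry, gMFI normalized to DMSO. Three independent experiments.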

CEM [5] = assay: Inhibition of P-gp in vincristine-resistant human CEM cells assessed as potentiation of vincristine-induced apoptosis 1 uM measured after 48 hrs by propidium iodide staining based flow cytometry; assay type: cell-based
How it was run: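 VCR-R CEM, 0.125 × 10^6 per well, rested 4 h, then incubated 48 h with increasing vincristine with or without 1 μM compound; apoptosis by propidium iodide staining and flow cytometry. Three independent experiments.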

CEM [6] = assay: Inhibition of P-gp in vincristine-resistant human CEM cells at 0.1 to 1 uM using calcein-AM as substrate preincubated for 30 mins followed by compound washout and subsequent substrate addition measured after 60 mins by flow cytometric analysis; assay type: cell-based; settings: dose 0.1-1 µM
HepG2 [7] = assay: Induction of mitochondrial membrane disruption in human HepG2 cells at 5 uM measured after 24 hrs by JC-1 dye based flow cytometric analysis; assay type: functional, cell-based
How it was run: (§2)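 Cells (HepG2 adhered overnight; VCR-R CEM seeded 4 h before) treated with DMSO or 5 μM for 24 h; JC-1 (1 μg/mL) 1 h before harvest, PBS wash, flow cytometry; green shift read as loss of ΔΨm. CCCP (100 μM, 1 h) positive control; elacridar (5 μM) present for CEM staining.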

CCRF-CEM [8] = assay: Induction of apoptosis in vincristine-resistant human CEM cells assessed as increase in PARP cleavage at 5 uM measured after 24 hrs by Western blot analysis; assay type: functional, cell-based; how it was run: as §1
CCRF-CEM [9] = assay: Induction of mitochondrial membrane disruption in vincristine-resistant human CEM cells at 5 uM measured after 24 hrs by JC-1 dye based flow cytometric analysis; assay type: functional, cell-based; how it was run: as §2
CCRF-CEM [10] = assay: Effect on MCL1 expression in vincristine-resistant human CEM cells at 5 uM measured after 24 hrs by Western blot analysis; assay type: functional, cell-based; how it was run: as §1
CCRF-CEM [11] = assay: Effect on Bcl-XL expression in vincristine-resistant human CEM cells at 5 uM measured after 24 hrs by Western blot analysis; assay type: functional, cell-based; how it was run: as §1
HepaRG [12] = assay: Cytotoxicity against human HepaRG cells overexpressing EGFP-CYP3A4 assessed as reduction in cell viability at 10 uM measured after 24 hrs by propidium iodide staining based flow cytometry; assay type: ADME
How it was run: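 HepaRG cells, differentiated, transiently transfected with pcDNA3-CYP3A4-EGFP or empty vector 16 h before stimulation; 10 μM compound for 24 h. Propidium iodide (5 μg/mL in PBS) staining, flow cytometry without FSC/SSC gating; specific cell death = % dead (treated) − % dead (control). Three independent experiments.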

HepaRG [13] = assay: Cytotoxicity against human HepaRG cells assessed as reduction in cell viability at 10 uM measured after 24 hrs by Celltiter-blue cell viability assay; assay type: cell-based
How it was run: (§3)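 Differentiated HepaRG cells (Maintenance/Metabolism medium) exposed 24 h to 10 or 20 μM compound; viability by CellTiter-Blue, normalized to vehicle control. Means ± SEM of three independent experiments.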

[14] = Cytotoxicity against human PBMC assessed as reduction in cell viability at 1 to 10 uM measured after 48 hrs by propidium iodide staining based flow cytometry
HepaRG [15] = assay: Cytotoxicity against human HepaRG cells assessed as reduction in cell viability at 20 uM measured after 24 hrs by Celltiter-blue cell viability assay; assay type: cell-based; how it was run: as §3
HUVEC = assay: Cytotoxicity against HUVEC assessed as reduction in cell viability at 1 to 10 uM measured after 24 hrs by Celltiter-blue cell viability assay; assay type: cell-based; settings: human, dose 1-10 µM
How it was run: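 HUVECs seeded, adhered overnight, exposed 24 h to 1, 5 and 10 μM; CellTiter-Blue viability normalized to vehicle control; three independent experiments.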

Compound	Activity (HepG2 [1])	Activity (HepG2 [2])	Activity (CEM [3])	Activity (CCRF-CEM [4])	inhibition (CEM [5])	inhibition (CEM [6])	Activity (HepG2 [7])	Activity (CCRF-CEM [8])	Activity (CCRF-CEM [9])	Activity (CCRF-CEM [10])	Activity (CCRF-CEM [11])	Activity (HepaRG [12])	Activity (HepaRG [13])	Activity [14]	Activity (HepaRG [15])	Activity (HUVEC)
COc1cc2c(cc1OC)[C@@H](Cc1ccc(Oc3cc(C[C@@H]4c5cc(OC)c(OC)cc5CCN4C)ccc3O)cc1)N(C)CC2	Active	–	–	–	–	–	–	–	–	–	–	–	–	–	–	–
COc1cc2c3cc1Oc1c(OC)c(OC)cc4c1[C@@H](Cc1ccc(O)c(c1)Oc1ccc(cc1)C[C@@H]3N(C)CC2)N(C)CC4	Active	–	–	–	–	–	–	–	–	–	–	–	–	–	–	–
COc1cc2c3cc1Oc1c(OC)c(OC)cc4c1C(Cc1ccc(Cl)c(c1)Oc1ccc(cc1)CC3N(C)CC2)N(C)CC4 (mixture of isomers)	Active	inactive	inactive	inactive	Active	Active	inactive	Active	Active	inactive	inactive	–	–	–	–	–
COc1cc2c3cc1Oc1c(OC)c(OC)cc4c1C(Cc1ccc(Cl)c(c1)Oc1ccc(cc1)CC3N(C)CC2)N(C)CC4 (racemic) [listing 1 of 2 here]	–	–	–	–	–	–	–	–	–	–	–	Toxic	–	–	–	–
COc1cc2c3cc1Oc1c(OC)c(OC)cc4c1C(CCCCOc1ccc(cc1)CC3N(C)CC2)N(C)CC4 (racemic) [listing 1 of 2 here]	–	–	–	–	–	–	–	–	–	–	–	Toxic	–	–	–	–
COc1cc2c3cc1Oc1c(OC)c(OC)cc4c1C(CCCCOc1ccc(cc1)CC3N(C)CC2)N(C)CC4 (racemic) [listing 2 of 2 here]	Active	inactive	inactive	inactive	inactive	inactive	inactive	–	inactive	inactive	inactive	–	–	–	–	–
COc1cc2c3cc1Oc1c(OC)c(OC)cc4c1C(Cc1ccc(Cl)c(c1)Oc1ccc(cc1)CC3N(C)CC2)N(C)CC4 (racemic) [listing 2 of 2 here]	Active	inactive	inactive	inactive	Active	Active	inactive	–	inactive	inactive	inactive	–	–	–	–	–
COc1cc2c3cc1Oc1c(OC)c(OC)cc4c1C(Cc1cccc(c1)Oc1ccc(cc1)CC3N(C)CC2)N(C)CC4 (racemic; form 1) [listing 1 of 2 here]	–	–	–	–	–	–	–	–	–	–	–	–	Toxic	–	–	–
COc1cc2c3cc1Oc1c(OC)c(OC)cc4c1C(Cc1ccc(OC(F)(F)F)c(c1)Oc1ccc(cc1)CC3N(C)CC2)N(C)CC4 (racemic; form 1) [listing 1 of 2 here]	–	–	–	–	–	–	–	–	–	–	–	–	Toxic	Toxic	Toxic	Toxic
COc1cc2c3cc1Oc1c(OC)c(OC)cc4c1C(Cc1cc(cs1)Oc1ccc(cc1)CC3N(C)CC2)N(C)CC4 (racemic; form 1)	–	–	–	–	–	–	–	–	–	–	–	–	–	Toxic	–	Toxic
COc1cc2c3cc1Oc1c(OC)c(OC)cc4c1C(Cc1ccc(OC(F)(F)F)c(c1)Oc1ccc(cc1)CC3N(C)CC2)N(C)CC4 (racemic; form 1) [listing 2 of 2 here]	Active	inactive	inactive	inactive	Active	Active	inactive	Active	Active	inactive	inactive	–	–	–	–	–
COc1cc2c3cc1Oc1c(OC)c(OC)cc4c1C(Cc1cccc(c1)Oc1ccc(cc1)CC3N(C)CC2)N(C)CC4 (racemic; form 1) [listing 2 of 2 here]	Active	inactive	inactive	inactive	Active	Active	inactive	Active	inactive	inactive	inactive	–	–	–	–	–
COc1cc2c3cc1Oc1c(OC)c(OC)cc4c1C(Cc1cccc(c1)Oc1ccc(cc1)CC3N(C)CC2)N(C)CC4 (racemic; form 2) [listing 1 of 2 here]	–	–	–	–	–	–	–	–	–	–	–	Toxic	–	–	Toxic	–
COc1cc2c3cc1Oc1c(OC)c(OC)cc4c1C(Cc1ccc(OC(F)(F)F)c(c1)Oc1ccc(cc1)CC3N(C)CC2)N(C)CC4 (racemic; form 2)	–	–	–	–	–	–	–	–	–	–	–	Toxic	–	–	–	–
COc1cc2c3cc1Oc1c(OC)c(OC)cc4c1C(Cc1cc(cs1)Oc1ccc(cc1)CC3N(C)CC2)N(C)CC4 (racemic; form 2) [listing 1 of 2 here]	–	–	–	–	–	–	–	–	–	–	–	Toxic	Toxic	–	Toxic	–
COc1cc2c3cc1Oc1c(OC)c(OC)cc4c1C(Cc1cc(cs1)Oc1ccc(cc1)CC3N(C)CC2)N(C)CC4 (racemic; form 2) [listing 2 of 2 here]	Active	inactive	inactive	inactive	Active	Active	inactive	–	inactive	inactive	inactive	–	–	–	–	–
COc1cc2c3cc1Oc1c(OC)c(OC)cc4c1C(Cc1cccc(c1)Oc1ccc(cc1)CC3N(C)CC2)N(C)CC4 (racemic; form 2) [listing 2 of 2 here]	Active	inactive	inactive	inactive	Active	Active	inactive	–	Active	inactive	inactive	–	–	–	–	–
COc1cc2c3cc1Oc1c(OC)c(OC)cc4c1C(CCCCOc1ccc(cc1)CC3N(C)CC2)N(C)CC4 (single isomer, unassigned; diastereomer 2) [listing 1 of 2 here]	–	–	–	–	–	–	–	–	–	–	–	–	Toxic	–	Toxic	–
COc1cc2c3cc1Oc1c(OC)c(OC)cc4c1C(CCCCOc1ccc(cc1)CC3N(C)CC2)N(C)CC4 (single isomer, unassigned; diastereomer 2) [listing 2 of 2 here]	Active	inactive	inactive	inactive	inactive	inactive	inactive	–	inactive	inactive	inactive	–	–	–	–	–
COc1ccc2cc1Oc1ccc(cc1)C[C@H]1c3cc(c(OC)cc3CCN1C)Oc1c(OC)c(OC)cc3c1[C@H](C2)N(C)CC3 [FANCHININ]	Active	inactive	inactive	inactive	Active	Active	inactive	–	inactive	inactive	inactive	Toxic	Toxic	Toxic	Toxic	Toxic
